# HGIII-sPLA2 inh: Blocks human group III sPLA2 activity. QFRET BODIPY PC-A2 liposome hydrolysis, fluorescence. inhibition, % at 12.2 µM. 0.56% of 370,000 active. AID 743126;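 active = inhibition above mean plus 3 SD of compounds lying within the high and low control bounds, cut at about 19% in these data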;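 also: 0% = median of test compound wells and 100% = no enzyme DMSO wells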
# Tb MetRS inh: blocks T. brucei methionyl-tRNA synthetase activity; purified T. brucei MetRS, ATP depletion, Kinase-Glo luminescence; inhibition, % at 11.9 µM; 0.4% of 360,000 active;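 active = inhibition above a per-plate cutoff of the control wells' mean inhibition plus 3 SD, cut at about 5.5% in these data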;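 also: 0% = DMSO wells median and 100% = median of wells with control inhibitor compound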
#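 Dosing: 11.9 µM compound single dose, 0.9% DMSO; Assay system: purified T. brucei MetRS enzyme; Measured by: Kinase-Glo luciferase luminescence reporting remaining unconsumed ATP; Schedule: 15 min plus 2 h at 25 °C.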
# PLCb3 inh: PLC-beta3 (human) inhibition, primary screen. Q01970. Purified PLC-beta3, fluorogenic substrate, fluorescence. inhibition, % at 12.2 µM. 0.18% of 370,000 active. AID 720704;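 also: 0% = median of compound wells on plate and 100% = full blocker control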
# PLCg1 inh: inhibitors of human phospholipase C gamma1. P19174. purified PLC-gamma1, fluorogenic substrate, fluorescence. inhibition, % at 12.2 µM. 0.84% of 370,000 active; in the data active = inhibition above about 9.5%
# Target sequence (P19174 whole entry, looked up): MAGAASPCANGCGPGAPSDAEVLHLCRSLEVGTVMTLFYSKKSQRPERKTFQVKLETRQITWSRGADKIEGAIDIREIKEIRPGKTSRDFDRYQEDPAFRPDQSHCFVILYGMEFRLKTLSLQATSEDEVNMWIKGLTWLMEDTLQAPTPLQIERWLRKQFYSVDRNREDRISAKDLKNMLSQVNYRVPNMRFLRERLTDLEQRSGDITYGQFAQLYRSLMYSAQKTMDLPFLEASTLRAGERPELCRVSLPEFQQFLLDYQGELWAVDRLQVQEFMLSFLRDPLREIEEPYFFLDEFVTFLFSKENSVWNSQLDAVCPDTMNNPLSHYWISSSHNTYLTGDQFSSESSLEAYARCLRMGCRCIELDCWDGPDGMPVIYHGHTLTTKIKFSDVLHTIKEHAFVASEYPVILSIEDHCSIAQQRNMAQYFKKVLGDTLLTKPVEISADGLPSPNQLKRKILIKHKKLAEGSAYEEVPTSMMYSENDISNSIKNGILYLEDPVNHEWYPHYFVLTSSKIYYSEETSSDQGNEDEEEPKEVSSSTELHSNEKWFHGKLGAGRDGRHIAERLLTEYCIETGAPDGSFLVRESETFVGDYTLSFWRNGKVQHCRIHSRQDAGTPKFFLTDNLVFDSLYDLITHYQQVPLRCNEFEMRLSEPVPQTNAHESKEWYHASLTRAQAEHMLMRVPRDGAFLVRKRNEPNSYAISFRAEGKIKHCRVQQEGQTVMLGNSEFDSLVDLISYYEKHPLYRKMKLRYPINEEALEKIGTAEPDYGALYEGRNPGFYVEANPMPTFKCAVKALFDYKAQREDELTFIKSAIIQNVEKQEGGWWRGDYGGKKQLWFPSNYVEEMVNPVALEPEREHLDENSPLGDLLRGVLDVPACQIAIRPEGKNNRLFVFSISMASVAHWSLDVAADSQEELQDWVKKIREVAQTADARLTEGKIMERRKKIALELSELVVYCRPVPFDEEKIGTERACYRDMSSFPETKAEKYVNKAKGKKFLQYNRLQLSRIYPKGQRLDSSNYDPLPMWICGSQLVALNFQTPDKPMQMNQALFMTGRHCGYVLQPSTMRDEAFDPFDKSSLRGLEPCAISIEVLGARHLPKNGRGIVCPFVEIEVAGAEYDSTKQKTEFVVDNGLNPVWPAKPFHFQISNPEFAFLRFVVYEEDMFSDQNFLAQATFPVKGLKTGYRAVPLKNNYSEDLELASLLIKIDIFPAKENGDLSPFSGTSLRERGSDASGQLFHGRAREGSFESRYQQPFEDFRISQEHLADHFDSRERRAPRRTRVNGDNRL
# PLCgamma1 ctr: inhibits human PLC-gamma1 in PLC-beta3 counter-screen; shares compounds with PLCg1 inh; purified PLC-gamma1, fluorogenic substrate, fluorescence; inhibition, % at 12.3 µM; 3.1% of 3,300 active; AID 743258; in the data active = inhibition above about 9.5%
# PLCb3 confirm: human PLC-beta3 inhibition, confirmation; shares compounds with PLCg1 inh; purified PLC-beta3, fluorogenic substrate fluorescence; inhibition, % at 12.3 µM; 1% of 3,300 active
# An asterisk follows results filed as active; / = not tested or not shown. An excerpt weighted towards active compounds, which were near 1.9% of everything screened. Rule as the data show it, unless noted: active = inhibition above about 11%; inactive = the rest.
SMILES,HGIII-sPLA2 inh,Tb MetRS inh,PLCb3 inh,PLCg1 inh,PLCgamma1 ctr,PLCb3 confirm
Cc1cccc(NC(=O)Cn2c(O)c(N=NC(=O)c3ccccc3O)c3ccccc32)c1,6,0,2,11*,8,-1
COC(=O)Cn1ccnc1[N+](=O)[O-],3,0,6,6,/,/
O=C(NN1C(=O)NC2(CCCCC2)C1=O)c1ccc(Cl)c(Cl)c1,9,0,-11,12*,-9,-7
CC(=O)Nc1ccc(OC(=O)c2ccc(Cl)cc2)cc1,-7,-1,11*,4,-9,-4
CN(C)S(=O)(=O)c1ccc(Cl)c(C(=O)NCC2CCCCC2)c1,-6,0,-3,1,/,/
c1ccc(-n2nnnc2OCCOc2nnnn2-c2ccccc2)cc1,7,-1,9,14*,4,1
Nc1[nH]c(C(=O)c2ccccc2)c(-c2ccccc2C(F)(F)F)c1C(=O)c1c[nH]c2ccccc12,-7,/,-21,-16,/,/
COc1ccccc1N1CCN(C(c2ccc(Cl)cc2)c2nnnn2C(C)(C)C)CC1 (stereo not given),14,-1,5,13*,5,5
O=c1c2cc3cccnc3nc2ncn1CCc1c[nH]c2ccccc12,-7,/,-31,-24,/,/
O=C(c1ccccc1)N1CCOC12CCN(c1ncc(C(F)(F)F)cc1Cl)CC2,3,0,-3,1,/,/
COc1ccc(C(=O)C2CCCN(C(=O)CSC)C2)cc1OC (stereo not given),8,1,8,14*,-3,0
COc1ccc(Nc2nnc(-c3ccc4c(c3)OCO4)o2)cc1,3,/,0,-3,/,/
COc1ccc2c(OC)cc(=O)n(C)c2c1,4,0,3,13*,-7,-5
Cc1nc([N+](=O)[O-])c(Sc2nc3ccc([N+](=O)[O-])cc3[nH]2)n1Cc1ccccc1,-15,1,6,12*,3,-1
COc1ccc(NC(=O)CCCN2C(=O)CCC2=O)cc1Cl,-4,-2,3,11*,-5,-1
COc1cc2c(cc1OC)C(=O)N1[C@H]3c4ccccc4OC[C@@H]3[C@H](c3ccccc3)[C@]1(C)C(=O)N2,5,0,-5,-2,/,/
CCn1c(=O)cc(OCC(=O)NCc2ccco2)c2ccccc21,-2,-2,-5,12*,6,-1
O=C(CN1C2=NCCN2c2ccccc21)c1ccc2c(c1)OCO2,-12,1,2,1,/,/
CC(C)(C)NC(=O)C[C@H]1C[C@H](C(=O)N2CCCCC2)[C@@]2(CCc3ccccc3)c3[nH]c4ccc(Cl)cc4c3CCN2C1=O,10,0,11*,11*,-5,-1
O=C(Cc1ccc([N+](=O)[O-])cc1)Oc1ccccc1,-49,0,2,9.7*,-7,-4
CCn1c(COc2ccccc2C)nnc1SCC(=O)N1CCCCC1,5,1,1,14*,-3,-2
COCCCn1cnn2c(=O)c3ccccc3nc2c1=O,-1,/,-3,-3,/,/
COc1ccc(NC(=O)Cc2c(Cl)cccc2Cl)cn1,3,0,0,3,/,/
COC(=O)c1sccc1NC(=S)Nc1ccccc1,11,0,4,3,/,/
CCOc1cc(CNCCc2ccc(S(N)(=O)=O)cc2)ccc1OCc1ccc(Cl)cc1,-30,-1,9,21*,3,2
CCn1c(CNC(=O)COc2ccc(C(C)C)cc2)nnc1SCC(=O)Nc1cc(F)ccc1C,-39,-2,8,10*,-1,-2
